Measurements published in ChEMBL document CHEMBL5104118, “Structure-activity relationships of hydrophobic alkyl acrylamides as tissue transglutaminase inhibitors” (RSC Med Chem, 2022).
The source made the active and inactive calls. The calls are words filed in the database; no cut-off is given here.

Tests used:
[1] = biological target: T1, Protein-glutamine gamma-glutamyltransferase (Homo sapiens) (UniProt P21980); test: Inhibition of recombinant human TG2 expressed in Escherichia coli assessed as Kinact using Cbz-Glu(gamma-p-nitrophenyl ester)Gly (AL5) as substrate by colorimetric assay
T1 sequence (whole entry): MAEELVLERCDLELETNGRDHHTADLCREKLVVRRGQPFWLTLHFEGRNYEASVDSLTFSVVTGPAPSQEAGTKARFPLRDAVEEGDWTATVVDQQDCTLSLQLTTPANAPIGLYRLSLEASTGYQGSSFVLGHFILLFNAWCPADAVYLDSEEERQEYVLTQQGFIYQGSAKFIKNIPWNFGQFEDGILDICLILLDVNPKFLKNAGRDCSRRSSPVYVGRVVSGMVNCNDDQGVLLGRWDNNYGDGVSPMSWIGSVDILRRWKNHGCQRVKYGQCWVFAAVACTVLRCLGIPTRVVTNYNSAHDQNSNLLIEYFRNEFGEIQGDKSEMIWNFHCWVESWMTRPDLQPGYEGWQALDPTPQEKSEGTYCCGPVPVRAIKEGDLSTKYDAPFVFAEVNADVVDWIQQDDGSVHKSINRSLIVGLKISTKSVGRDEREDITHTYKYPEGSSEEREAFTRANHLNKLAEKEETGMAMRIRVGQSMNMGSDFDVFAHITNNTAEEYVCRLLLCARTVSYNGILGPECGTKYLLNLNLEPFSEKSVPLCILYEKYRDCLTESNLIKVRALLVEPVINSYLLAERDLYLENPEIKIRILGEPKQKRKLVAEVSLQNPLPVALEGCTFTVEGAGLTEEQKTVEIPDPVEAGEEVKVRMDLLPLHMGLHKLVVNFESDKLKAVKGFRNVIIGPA
Outline: (§1)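 Kitz–Wilson conditions, triplicate, 25 °C: 50 mM MOPS pH 6.9, 7.5 mM CaCl2, 100 μM AL5, inhibitor 0.5–900 μM (varies by inhibitor), DMSO ≤5% v/v final; started with 5 mU/mL TG2; p-nitrophenolate read at 405 nm for 20 min. Mono-exponential fits give kobs; kobs vs [I] fitted to saturation model with α = 1+[S]/KM (KM 10 μM), giving kinact and KI; double reciprocal if unsaturated.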

[2] = biological target: T2, Protein-glutamine gamma-glutamyltransferase (Homo sapiens, UniProt P21980); test: Inhibition of recombinant human TG2 expressed in Escherichia coli assessed as inhibition constant using Cbz-Glu(gamma-p-nitrophenyl ester)Gly (AL5) as substrate by colorimetric assay; outline: as §1
T2 sequence (P21980 whole entry): T1 sequence (whole entry)

[3] = biological target: T1, Protein-glutamine gamma-glutamyltransferase (Homo sapiens); test: Inhibition of recombinant human TG2 expressed in Escherichia coli assessed as Kinact/Ki ratio using Cbz-Glu(gamma-p-nitrophenyl ester)Gly (AL5) as substrate by colorimetric assay; outline: as §1
[4] = biological target: T1, Protein-glutamine gamma-glutamyltransferase (Homo sapiens); test: Inhibition of GTP binding to recombinant human TG2 expressed in Escherichia coli incubated for 30 mins by GTP-gamma-S BODIPY assay

| Compound | Kinact [1] [min⁻¹] | Ki [2] [µM] | Ratio [3] | inhibition [4] |
| --- | --- | --- | --- | --- |
| C=CC(=O)NCC(=O)N1CCN(C(=O)C23CC4CC(CC(C4)C2)C3)CC1 | 1.34 | 3.2 | 412 10^3/M/min | Active |
| C=CC(=O)NCCCCC(=O)N1CCN(C(=O)C23CC4CC(CC(C4)C2)C3)CC1 | 0.19 | 4.5 | 41.9 10^3/M/min |  |
| C=CC(=O)NCCC(=O)N1CCN(S(=O)(=O)c2cccc3c(N(C)C)cccc23)CC1 | 0.25 | 64.5 | 3.9 10^3/M/min |  |
| C=CC(=O)NCCCC(=O)N1CCN(S(=O)(=O)c2cccc3c(N(C)C)cccc23)CC1 | 0.54 | 74.2 | 7.3 10^3/M/min |  |
| C=CC(=O)NCC(=O)N1CCN(S(=O)(=O)c2cccc3c(N(C)C)cccc23)CC1 | 2.25 | 1.49 | 1510 10^3/M/min | Active |
| C=CC(=O)NCCCC(=O)N1CCN(C(=O)c2cccc3ccccc23)CC1 | 0.45 | 134 | 3.3 10^3/M/min |  |
| C=CC(=O)NCC(=O)N1CCN(C(=O)c2cccc3ccccc23)CC1 | 0.69 | 25 | 27.5 10^3/M/min | Active |
| C=CC(=O)NCCCCCC(=O)N1CCN(S(=O)(=O)c2cccc3c(N(C)C)cccc23)CC1 | 0.23 | 27.4 | 8.6 10^3/M/min |  |
| C=CC(=O)NCCCCC(=O)N1CCN(C(=O)c2cccc3ccccc23)CC1 | 0.44 | 142 | 3.1 10^3/M/min |  |
| C=CC(=O)NCCCCC(=O)N1CCN(S(=O)(=O)c2cccc3c(N(C)C)cccc23)CC1 | 0.55 | 42 | 13.1 10^3/M/min |  |
| C=CC(=O)NCCCCCC(=O)N1CCN(C(=O)c2cccc3ccccc23)CC1 | 0.46 | 109 | 4.2 10^3/M/min |  |
| C=CC(=O)NCCC(=O)N1CCN(C(=O)c2cccc3ccccc23)CC1 | 0.13 | 51.6 | 2.4 10^3/M/min |  |
| C=CC(=O)NCC(=O)N1CCN(S(=O)(=O)c2cccc3ccccc23)CC1 | 0.7 | 6.51 | 108 10^3/M/min | Active |
| C=CC(=O)NCCCCCC(=O)N1CCN(C(=O)C23CC4CC(CC(C4)C2)C3)CC1 | 0.36 | 38 | 9.5 10^3/M/min |  |
